The target in assay [1] is T1, G-protein coupled bile acid receptor 1 (Homo sapiens) (UniProt Q8TDU6).
T1 sequence (whole entry): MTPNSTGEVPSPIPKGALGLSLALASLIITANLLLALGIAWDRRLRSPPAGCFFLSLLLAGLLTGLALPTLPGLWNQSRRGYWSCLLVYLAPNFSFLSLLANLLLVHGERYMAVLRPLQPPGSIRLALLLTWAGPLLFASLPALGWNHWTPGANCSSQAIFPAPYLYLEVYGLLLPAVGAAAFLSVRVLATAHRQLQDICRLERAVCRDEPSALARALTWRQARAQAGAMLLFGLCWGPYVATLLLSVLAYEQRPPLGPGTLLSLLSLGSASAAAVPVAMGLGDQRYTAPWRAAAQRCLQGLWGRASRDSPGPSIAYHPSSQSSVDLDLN
Description: Agonist activity at human TGR5 expressed in HEK293 cells at 10 uM incubated for 30 mins by SEAP reporter gene based assay relative to control. Format: functional, cell-based. The essentials:
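293T/17 cells reverse-transfected with human TGR5 on reporter strips (3.8 × 10^4 cells/well, 20 h), then moved to serum-free DMEM stimulation medium with 1% DMSO. Compound at 10 µM in triplicate, 30 min on the bench, then 7 h at 37 °C. Medium heated 65 °C 30 min, SEAP substrate added, luminescence read. Efficacy is basal-subtracted RLU as % of 10 µM LCA. Mean ± SD of ≥2 independent experiments.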
On the technique in general: In a reporter assay the amount or activity of a reporter protein is the signal.

In assay [2] the target is T2, Bile acid receptor (Homo sapiens) (UniProt Q96RI1).
T2 sequence (whole entry): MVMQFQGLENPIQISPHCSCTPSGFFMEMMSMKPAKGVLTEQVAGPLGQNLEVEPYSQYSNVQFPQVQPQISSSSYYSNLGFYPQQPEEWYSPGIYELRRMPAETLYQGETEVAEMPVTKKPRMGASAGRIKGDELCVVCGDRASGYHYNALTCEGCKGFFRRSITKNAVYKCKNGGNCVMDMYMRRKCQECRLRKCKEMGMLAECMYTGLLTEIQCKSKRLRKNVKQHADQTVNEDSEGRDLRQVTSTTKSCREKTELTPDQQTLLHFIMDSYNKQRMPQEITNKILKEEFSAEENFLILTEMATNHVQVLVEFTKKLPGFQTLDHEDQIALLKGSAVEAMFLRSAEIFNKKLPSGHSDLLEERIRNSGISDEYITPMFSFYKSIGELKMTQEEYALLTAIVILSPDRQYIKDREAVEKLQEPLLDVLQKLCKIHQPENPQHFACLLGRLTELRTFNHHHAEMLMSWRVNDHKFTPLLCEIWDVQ
Nature of the assay: Agonist activity at FXR (unknown origin) at 10 uM relative to control. The essentials: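 Nuclear hormone receptor (NHR) transactivation screen at FXR run by Eurofins DiscoverX; test agents at 10 µM.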

Assay [3] has as its target T3, G-protein coupled bile acid receptor 1 (Homo sapiens, UniProt Q8TDU6).
T3 sequence (Q8TDU6 whole entry): T1 sequence (whole entry)
Description: Agonist activity at human TGR5 expressed in HEK293 cells incubated for 30 mins by SEAP reporter gene based assay. Format: functional, cell-based. In short, it runs like this:
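Human TGR5 reverse-transfected 293T/17 cells in serum-free stimulation medium with 1% DMSO received a concentration series in triplicate, 30 min at bench then 7 h at 37 °C, 5% CO2. SEAP luminescence was read after heat inactivation at 65 °C. Response is % of 10 µM LCA, fitted by four-parameter unconstrained nonlinear regression to give EC50. Mean ± SD of three independent experiments.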

Active and inactive are the calls of the source. No cut-off for these calls is given here.

As to `CC[C@H]1[C@@H](O)[C@H]2[C@@H]3CC[C@H]([C@H](C)CCC(=O)O)[C@H]3[C@H](C)C[C@@H]2[C@@]2(C)CC[C@@H](O)C[C@@H]12`, the Activity in assay [1] came out at 33%.

Compound `CC[C@H]1[C@@H](O)[C@H]2[C@@H]3CC[C@@H]([C@H](C)CC(=O)NCCS(=O)(=O)O)[C@H]3[C@H](C)C[C@@H]2[C@@]2(C)CC[C@@H](O)C[C@@H]12` came in with an Activity in assay [1] (filed as agonist) of 42%.

Compound `CC[C@H]1[C@@H](O)[C@H]2[C@@H]3CC[C@H]([C@H](C)CCCC(=O)O)[C@H]3[C@H](C)C[C@@H]2[C@@]2(C)CC[C@@H](O)C[C@@H]12` gave an Activity in assay [1] (filed as agonist) of 54%.

As for `CC[C@H]1[C@@H](O)[C@H]2[C@@H]3CC[C@@H]([C@H](C)CCCC(=O)O)[C@H]3[C@H](C)C[C@@H]2[C@@]2(C)CC[C@@H](O)C[C@@H]12`, the Activity in assay [1] (filed as agonist) turned out to be 69%; in assay [2], 23%.

Regarding `C[C@@H]1C[C@H]2[C@H]([C@@H]3CC[C@@H]([C@H](C)C(=O)NCCS(=O)(=O)O)[C@H]31)[C@H](O)C[C@@H]1C[C@H](O)CC[C@@]12C`, the Activity in assay [1] (filed as agonist) is 56%.

The compound `C[C@H](CCCCC(=O)O)[C@@H]1CC[C@@H]2[C@@H]1[C@H](C)C[C@H]1[C@H]2[C@H](O)C[C@@H]2C[C@H](O)CC[C@@]21C` had an Activity in assay [1] (filed as agonist) of 43%.

As for `C[C@H](CCCCC(=O)O)[C@H]1CC[C@@H]2[C@@H]1[C@H](C)C[C@H]1[C@H]2[C@H](O)C[C@@H]2C[C@H](O)CC[C@@]21C`, the result in assay [1] was inactive.

In the case of `CC[C@H]1[C@@H](O)[C@H]2[C@@H]3CC[C@H]([C@H](C)CCCC(=O)NCCS(=O)(=O)O)[C@H]3[C@H](C)C[C@@H]2[C@@]2(C)CC[C@@H](O)C[C@@H]12`, the result in assay [1] was inactive.

A word on the EC50: it is the concentration that produces a half-maximal response. Low values mean higher potency in that assay, high ones lower potency in that assay. In the case of `CC[C@H]1[C@@H](O)[C@H]2[C@@H]3CC[C@@H]([C@H](C)CCC(=O)NCCS(=O)(=O)O)[C@H]3[C@H](C)C[C@@H]2[C@@]2(C)CC[C@@H](O)C[C@@H]12`, the Activity in assay [1] (filed as agonist) was 99%. This compound yielded an EC50 in assay [3] of 310 nM.

In the case of `CC[C@H]1[C@@H](O)[C@H]2[C@@H]3CC[C@H]([C@H](C)CC(=O)NCCS(=O)(=O)O)[C@H]3[C@H](C)C[C@@H]2[C@@]2(C)CC[C@@H](O)C[C@@H]12`, the outcome in assay [1] was inactive.

Regarding `C[C@H](CCCC(=O)O)[C@H]1CC[C@@H]2[C@@H]1[C@H](C)C[C@H]1[C@H]2[C@H](O)C[C@@H]2C[C@H](O)CC[C@@]21C`, in assay [1], the outcome was inactive.

In the case of `C[C@H](CCC(=O)O)[C@H]1CC[C@@H]2[C@@H]1[C@H](C)C[C@H]1[C@H]2[C@H](O)C[C@@H]2C[C@H](O)CC[C@@]21C`, the outcome in assay [1] was inactive.

The compound `CC[C@H]1[C@@H](O)[C@H]2[C@@H]3CC[C@@H]([C@H](C)CCCC(=O)NCCS(=O)(=O)O)[C@H]3[C@H](C)C[C@@H]2[C@@]2(C)CC[C@@H](O)C[C@@H]12` came in with an Activity in assay [1] (filed as agonist) of 99%. Moreover, the midpoint of the response in assay [3], the EC50, lay at 270 nM.

In assay [1] (filed as agonist), `CC[C@H]1[C@@H](O)[C@H]2[C@@H]3CC[C@@H]([C@H](C)CC(=O)O)[C@H]3[C@H](C)C[C@@H]2[C@@]2(C)CC[C@@H](O)C[C@@H]12` yielded an Activity of 42%.

On to `CC[C@H]1[C@@H](O)[C@H]2[C@@H]3CC[C@@H]([C@H](C)CCC(=O)O)[C@H]3[C@H](C)C[C@@H]2[C@@]2(C)CC[C@@H](O)C[C@@H]12`, for which the Activity in assay [1] (filed as agonist) turned out to be 62%; in assay [2], 31%.

Take `C[C@H](CCCC(=O)O)[C@@H]1CC[C@@H]2[C@@H]1[C@H](C)C[C@H]1[C@H]2[C@H](O)C[C@@H]2C[C@H](O)CC[C@@]21C`: the Activity in assay [1] came out at 26%.

In turn, `CC[C@H]1[C@@H](O)[C@H]2[C@@H]3CC[C@@H]([C@H](C)C(=O)NCCS(=O)(=O)O)[C@H]3[C@H](C)C[C@@H]2[C@@]2(C)CC[C@@H](O)C[C@@H]12` came in with an Activity in assay [1] (filed as agonist) of 61%.

In the case of `C[C@H](CC(=O)O)[C@@H]1CC[C@@H]2[C@@H]1[C@H](C)C[C@H]1[C@H]2[C@H](O)C[C@@H]2C[C@H](O)CC[C@@]21C`, in assay [1], the Activity stood at 4%.

Turning to `C[C@H](CC(=O)NCCS(=O)(=O)O)[C@@H]1CC[C@@H]2[C@@H]1[C@H](C)C[C@H]1[C@H]2[C@H](O)C[C@@H]2C[C@H](O)CC[C@@]21C`, the Activity in assay [1] was determined as 7%.

In assay [1] (filed as agonist), `C[C@H](CCCC(=O)NCCS(=O)(=O)O)[C@@H]1CC[C@@H]2[C@@H]1[C@H](C)C[C@H]1[C@H]2[C@H](O)C[C@@H]2C[C@H](O)CC[C@@]21C` showed an Activity of 62%.

In assay [1], `C[C@@H]1C[C@H]2[C@H]([C@@H]3CC[C@@H]([C@H](C)C(=O)O)[C@H]31)[C@H](O)C[C@@H]1C[C@H](O)CC[C@@]12C` yielded an Activity of 4%.

As to `CC[C@H]1[C@@H](O)[C@H]2[C@@H]3CC[C@@H]([C@H](C)C(=O)O)[C@H]3[C@H](C)C[C@@H]2[C@@]2(C)CC[C@@H](O)C[C@@H]12`, the Activity in assay [1] is 10%.

`CC[C@H]1[C@@H](O)[C@H]2[C@@H]3CC[C@H]([C@H](C)CC(=O)O)[C@H]3[C@H](C)C[C@@H]2[C@@]2(C)CC[C@@H](O)C[C@@H]12` registered an Activity in assay [1] of 11%.

`C[C@H](CCC(=O)NCCS(=O)(=O)O)[C@@H]1CC[C@@H]2[C@@H]1[C@H](C)C[C@H]1[C@H]2[C@H](O)C[C@@H]2C[C@H](O)CC[C@@]21C` came in with an Activity in assay [1] (filed as agonist) of 61%.

In turn, `CC[C@H]1[C@@H](O)[C@H]2[C@@H]3CC[C@H]([C@H](C)CCC(=O)NCCS(=O)(=O)O)[C@H]3[C@H](C)C[C@@H]2[C@@]2(C)CC[C@@H](O)C[C@@H]12` came in with an Activity in assay [1] (filed as agonist) of 99%. Moreover, the midpoint of the response in assay [3], the EC50, lay at 5200 nM.

The values are drawn from ChEMBL document CHEMBL5385894, “The discovery of 12β-methyl-17-epi-18-nor-bile acids as potent and selective TGR5 agonists” (Eur J Med Chem, 2023).
